In ChEMBL document CHEMBL2380272, “Biological evaluation of bisbenzaldehydes against four Mycobacterium species” (Eur J Med Chem, 2013):
Converted amounts (≈) assume the structure as drawn.

Experiments:
[1] = tested on: Mycobacterium tuberculosis; assay: Antimycobacterial activity against Mycobacterium tuberculosis H37Rv ATCC 27294 assessed as growth inhibition at 10 uM after 6 days by luciferase reporter gene assay relative to control; type: functional; conditions: H37Rv ATCC 27294, 144 h, read-out: GI
Method in brief: (§1)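 Luminescent M. tb H37Rv (hsp60-driven luciferase) in 7H9 + 10% FCS was seeded at 50 000 RLU/mL. Compounds were tested at 10, 1 and 0.1 µM from 10 mM DMSO stocks. After 6 days, luminescence was read with 1% n-decanal. Growth inhibition (%) was expressed against untreated culture, with triplicates.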

[2] = tested on: Salmonella typhimurium; assay: Genotoxicity in recombinant Salmonella typhimurium TA104 expressing Vibrio fisheri luxabcd genes under transcriptional control of recN2-4 promoter assessed as concentration required to cause DNA damage measured every 5 mins for 4 hrs by vitotox assay in presence of S9 fraction; type: toxicity, organism-based; conditions: salmonella enterica subsp. enterica serovar typhimurium, s9, 4 h
Method in brief: (§2)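 VITOTOX genox strain TA104 recN2-4 (recN promoter driving lux). Grown 16 h at 36 °C in poor LB, diluted 125-fold and shaken 1 h, then diluted 10-fold; rat aroclor S9 added for +S9 runs. Incubated at 30 °C with light read every 5 min for 4 h. Signal/noise = exposed over unexposed light. Highest concentration tested 10 µM.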

[3] = tested on: Mycobacterium tuberculosis; assay: Antimycobacterial activity against Mycobacterium tuberculosis H37Rv infected in mouse J774.A1 cells at 1 MOI assessed as intracellular bacterial growth inhibition at 1 uM after 1 hr by luciferase reporter gene assay relative to control; type: functional; conditions: J774.A1, 1 h, read-out: GI
[4] = tested on: Salmonella typhimurium; assay: Genotoxicity in recombinant Salmonella typhimurium TA104 expressing Vibrio fisheri luxabcd genes under transcriptional control of recN2-4 promoter assessed as concentration required to cause DNA damage measured every 5 mins for 4 hrs by vitotox assay in absence of S9 fraction; type: toxicity, organism-based; conditions: salmonella enterica subsp. enterica serovar typhimurium; method in brief: as §2
[5] = Selectivity index, ratio of NI50 for human HepG2/C3A cells to MIC50 for Mycobacterium tuberculosis H37Rv ATCC 27294; type: functional
[6] = tested on: Mycobacterium ulcerans; assay: Antimycobacterial activity against Mycobacterium ulcerans 1615 assessed as growth inhibition after 6 days by luciferase reporter gene assay; type: functional; conditions: Mycobacterium ulcerans, 1615, 144 h
Method in brief: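 M. ulcerans 1615 carrying pSMT1 luciferase reporter plasmid, stock grown as surface pellicle on Sauton medium, cultured at 32 °C. Serial compound dilutions in 7H9 + 10% FCS from 10 mM DMSO stocks, tested in triplicate. Filtered bacteria added at 50 000 RLU/mL. After 6 days, wells collected and washed with PBS, 1% n-decanal in ethanol added, light read over 10 s. MIC50 = concentration giving 50% inhibition versus untreated.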

[7] = Antimycobacterial activity against Mycobacterium avium subsp. avium ATCC 15769 assessed as growth inhibition after 6 days by luciferase reporter gene assay; type: functional; conditions: ATCC 15769, 144 h
Method in brief: (§3)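 Mycobacteria carrying the pSMT1 luciferase reporter plasmid. Compounds came from 10 mM DMSO stocks and were serially diluted in 7H9 + 10% FCS. Thawed bacteria were filtered, recovered 1 h at 37 °C, then added at 50 000 RLU/mL. After 6 days of culture, light was read for 10 s after adding 1% n-decanal. Triplicates were run, and MIC50 was the concentration giving 50% growth inhibition.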

[8] = tested on: Mycobacterium tuberculosis; assay: Antimycobacterial activity against Mycobacterium tuberculosis H37Rv ATCC 27294 assessed as growth inhibition at 1 uM after 6 days by luciferase reporter gene assay relative to control; type: functional; conditions: H37Rv ATCC 27294, 144 h, read-out: GI; method in brief: as §1
[9] = tested on: Salmonella typhimurium; assay: Toxicity in recombinant Salmonella typhimurium TA104 expressing luxabcd genes under transcriptional control of constitutive pr1 promoter assessed as concentration required to reduce cell viability measured every 5 mins for 4 hrs by vitotox assay in absence of S9 fraction; type: organism-based; conditions: salmonella enterica subsp. enterica serovar typhimurium
Method in brief: (§4)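 Cytox strain TA104 pr1 (constitutive promoter driving lux), run alongside the genox strain. Grown in poor LB at 36 °C for 16 h, diluted 125-fold and shaken 1 h, then diluted 10-fold, with or without aroclor-rat S9. Luminescence read at 30 °C every 5 min over 4 h; a drop in light signal indicates reduced viability. Top concentration 10 µM.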

[10] = tested on: Mycobacterium avium subsp. paratuberculosis; assay: Antimycobacterial activity against Mycobacterium avium subsp. paratuberculosis ATCC 19698 assessed as growth inhibition after 6 days by luciferase reporter gene assay; type: functional; conditions: ATCC 19698, 144 h; method in brief: as §3
[11] = tested on: Mycobacterium tuberculosis; assay: Antimycobacterial activity against Mycobacterium tuberculosis H37Rv infected in mouse J774.A1 cells at 1 MOI assessed as intracellular bacterial growth inhibition at 10 uM after 1 hr by luciferase reporter gene assay relative to control; type: functional; conditions: J774.A1, 1 h, read-out: GI
[12] = Toxicity in recombinant Salmonella typhimurium TA104 expressing luxabcd genes under transcriptional control of constitutive pr1 promoter assessed as concentration required to reduce cell viability measured every 5 mins for 4 hrs by vitotox assay in presence of S9 fraction; type: organism-based; conditions: salmonella enterica subsp. enterica serovar typhimurium; read-out: Activity; method in brief: as §4
[13] = Cytotoxicity against human HepG2/C3A cells assessed as cell viability at 60 uM after 24 hrs by neutral red uptake assay relative to control; type: cell-based; conditions: read-out: Activity
Method in brief: (§5)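 C3A cells grown in DMEM + 10% FCS, 40 000 cells/well, recovered overnight at 37 °C, 5% CO2. Exposed 24 h to serial dilutions in DMEM + 10% FCS from 18 mM DMSO stocks, DMSO limited to 1%. Neutral red added for 3 h, cells washed, dye extracted with ethanol/acetic acid (50%/1%), OD read at 540 nm with 620 nm reference. Viability expressed as % of untreated cells.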

[14] = tested on: Mycobacterium tuberculosis; assay: Antimycobacterial activity against Mycobacterium tuberculosis H37Rv ATCC 27294 assessed as growth inhibition at 0.1 uM after 6 days by luciferase reporter gene assay relative to control; type: functional; conditions: H37Rv ATCC 27294, 144 h, read-out: GI; method in brief: as §1
[15] = tested on: Mycobacterium tuberculosis; assay: Antimycobacterial activity against Mycobacterium tuberculosis H37Rv infected in mouse J774.A1 cells at 1 MOI assessed as intracellular bacterial growth inhibition at 0.1 uM after 1 hr by luciferase reporter gene assay relative to control; type: functional; conditions: J774.A1, 1 h, read-out: GI
[16] = tested on: Mycobacterium tuberculosis; assay: Antimycobacterial activity against Mycobacterium tuberculosis H37Rv ATCC 27294 assessed as growth inhibition after 6 days by luciferase reporter gene assay; type: functional; conditions: H37Rv ATCC 27294, 144 h; method in brief: as §3
[17] = Cytotoxicity against human HepG2/C3A cells assessed as cell viability at 120 uM after 24 hrs by neutral red uptake assay relative to control; type: cell-based; conditions: read-out: Activity; method in brief: as §5
[18] = Cytotoxicity against human HepG2/C3A cells assessed as cell viability at 180 uM after 24 hrs by neutral red uptake assay relative to control; type: cell-based; conditions: read-out: Activity; method in brief: as §5
[19] = Potency index, ratio of MIC50 for Mycobacterium avium subsp. paratuberculosis ATCC 19698 to MIC50 for Mycobacterium bovis AN5; type: functional
[20] = Potency index, ratio of MIC50 for Mycobacterium avium subsp. avium ATCC 15769 to MIC50 for Mycobacterium bovis AN5; type: functional

| SMILES | inhibition of growth at 10 µM [1] [%] | Activity [2] [µM] | percent inhibition of intracellular bacterial growth at 1 µM [3] [%] | Activity [4] [µM] | Selectivity Index [5] | MIC50 [6] [µM] | MIC50 [7] [µM] | inhibition of growth at 1 µM [8] [%] | Activity [9] [µM] | MIC50 [10] [µM] | intracellular bacterial growth inhibition at 10 µM [11] [%] | MCC at 4 h [12] [µM] | viability at 24 h, 60 µM [13] [%] | inhibition of growth at 0.1 µM [14] [%] | intracellular bacterial growth inhibition at 0.1 µM [15] [%] | MIC50 [16] [µM] | viability at 24 h, 120 µM [17] [%] | viability at 24 h, 180 µM [18] [%] | Ratio [19] | Ratio [20] |
| --- | --- | --- | --- | --- | --- | --- | --- | --- | --- | --- | --- | --- | --- | --- | --- | --- | --- | --- | --- | --- |
| O=Cc1ccc(OCCCOc2ccc(C=O)cc2)cc1 | 84 | > 10 | 29.9 | > 10 | >67.9 | > 10 | > 10 | 35 | > 10 | > 10 | 42 | > 10 | 94.9 | < 10 | -1.2 | 2.65 (≈ 0.753 µg/mL) | 94.8 | 77.4 | – | – |
| O=Cc1ccc(OCOc2ccc(C=O)cc2)cc1 | 85 | > 10 | 35.2 | > 10 | >60 | > 10 | > 10 | 30 | > 10 | > 10 | 41.3 | > 10 | 96.8 | < 10 | 1.6 | 3 (≈ 0.769 µg/mL) | 91.6 | 78.6 | – | – |
| O=Cc1ccc(OCCCCCCOc2ccc(C=O)cc2)cc1 | 99 | > 10 | 46.6 | > 10 | >216.9 | > 10 | 6.18 (≈ 2.02 µg/mL) | 65 | > 10 | 6.56 (≈ 2.14 µg/mL) | 52.6 | > 10 | 93.4 | 15 | 3.2 | 0.83 (≈ 0.271 µg/mL) | 85.9 | 59.3 | 5 | 5 |
| O=Cc1ccc(OCCOc2ccc(C=O)cc2)cc1 | 90 | > 10 | 32.6 | > 10 | >80.7 | > 10 | > 10 | 41 | > 10 | > 10 | 39.2 | > 10 | 93.6 | < 10 | 0.3 | 2.23 (≈ 0.603 µg/mL) | 85 | 70.5 | – | – |
| O=Cc1ccc(OCCCCOc2ccc(C=O)cc2)cc1 | 87 | > 10 | 39 | > 10 | >56.1 | > 10 | > 10 | 25 | > 10 | > 10 | 41.3 | > 10 | 86.1 | < 10 | -0.9 | 3.21 (≈ 0.958 µg/mL) | 73.2 | 55.7 | – | – |
| O=Cc1ccc(OCCCCCOc2ccc(C=O)cc2)cc1 | 95 | > 10 | 38.1 | > 10 | >110.4 | > 10 | 7.32 (≈ 2.29 µg/mL) | 39 | > 10 | 8.69 (≈ 2.71 µg/mL) | 46.8 | > 10 | 90.4 | < 10 | 0.2 | 1.63 (≈ 0.509 µg/mL) | 72.6 | 45.6 | – | – |
